Laboratory results published in ChEMBL document CHEMBL1157301, “N-Methyl-4-hydroxy-2-pyridinone analogues from Fusarium oxysporum” (J Nat Prod, 2006).
In brackets after ≈: the same amount, converted by molar mass. Activity calls are given as the source filed them. No cut-off for these calls is given here.

Columns and labels:
Type in all cases: functional, organism-based
[1] = test system: Aspergillus fumigatus; experiment: Antifungal activity against Aspergillus fumigatus ATCC 90906 at 30 degC after 68 to 72 hrs
[2] = test system: Candida albicans; experiment: Antifungal activity against Candida albicans ATCC 90028 at 37 degC after 18 to 24 hrs
[3] = test system: Cryptococcus neoformans; experiment: Antifungal activity against Cryptococcus neoformans ATCC 90113 at 30 degC after 68 to 72 hrs
[4] = test system: Mycobacterium intracellulare; experiment: Antimycobacterial activity against Mycobacterium intracellular ATCC 23068 at 37 degC after 68 to 72 hrs
Summary of the method: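 Modified Franzblau microdilution. Samples in DMSO, serially diluted in 20% DMSO/saline, tested in duplicate. Inoculum in Middlebrook 7H9 broth with OADC and 5% Alamar Blue, pH 7.3. Incubated at 37 °C, 10% CO2, 68–72 h. Fluorescence read at 544ex/590em before and after incubation. IC50 from percent growth versus concentration; MIC is the lowest concentration with no detectable growth. Ciprofloxacin control.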

[5] = test system: Fusarium verticillioides; experiment: Antifungal activity against Fusarium verticillioides up to 1 mg/mL by disk assay
Summary of the method: (§1)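 Disk diffusion assay run as described by Alam et al., with captan as positive control; compounds tested up to 1mg/mL.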

[6] = test system: Aspergillus flavus; experiment: Antifungal activity against Aspergillus flavus up to 1 mg/mL by disk assay; summary of the method: as §1
[7] = test system: Candida albicans; experiment: Antifungal activity against Candida albicans ATCC 90028 up to 50 ug/mL after 18 to 24 hrs at 37 degC

C[C@@H]1[C@H](O)[C@@H](C)/C=C/C=C/C=C/C=C/C=C/C=C/C=C/[C@H](O[C@@H]2O[C@H](C)[C@@H](O)[C@H](N)[C@@H]2O)C[C@@H]2O[C@](O)(C[C@@H](O)C[C@@H](O)[C@H](O)CC[C@@H](O)C[C@@H](O)CC(=O)O[C@H]1C)C[C@H](O)[C@H]2C(=O)O [AMPHOTERICIN B]
IC50 [1]: 0.91 µg/mL (≈ 0.985 µM)

CC[C@H](C)[C@H]1C(=O)O[C@H](C(C)C)C(=O)N(C)[C@@H](C(C)C)C(=O)O[C@H](C(C)C)C(=O)N(C)[C@@H](C(C)C)C(=O)O[C@H](C(C)C)C(=O)N1C [ENNIATIN B1]
IC50 [2]: 2 µg/mL (≈ 3.06 µM) | MIC [2]: 6.25 µg/mL (≈ 9.56 µM) | IC50 [3]: 9 µg/mL (≈ 13.8 µM) | MIC [3]: 25 µg/mL (≈ 38.2 µM) | IC50 [4]: 15 µg/mL (≈ 22.9 µM)

O=C(O)c1cn(C2CC2)c2cc(N3CCNCC3)c(F)cc2c1=O [CIPROFLOXACIN]
MIC [4]: 0.63 µg/mL (≈ 1.9 µM)

CCC(C)CC(C)/C=C(\C)[C@@H]1O[C@H](c2c(O)c([C@@]3(O)CCC(=O)C[C@H]3O)cn(C)c2=O)CC[C@H]1C (stereo not given in full)
IC50 [1]: 35 µg/mL (≈ 71.5 µM) | Activity [5]: inactive | Activity [6]: inactive

CCC(C)CC(C)/C=C(\C)[C@@H]1O[C@H](c2c(O)c(-c3ccc(O)cc3)cn(C)c2=O)CC[C@H]1C (stereo not given in full)
Activity [2]: inactive | Activity [3]: inactive | Activity [4]: inactive | Activity [1]: inactive | Activity [5]: inactive | Activity [6]: inactive

COC[C@H]1OC(=O)c2coc3c2[C@@]1(C)C1=C(C3=O)[C@@H]2CCC(=O)[C@@]2(C)C[C@H]1OC(C)=O [WORTMANNIN]
IC50 [2]: 0.25 µg/mL (≈ 0.584 µM) | MIC [2]: 0.78 µg/mL (≈ 1.82 µM)

CCC(C)CC(C)/C=C(\C)[C@@H]1O[C@H](c2c(O)c(-c3ccc(O)cc3)c[nH]c2=O)CC[C@H]1C (stereo not given in full)
Activity [2]: inactive | Activity [3]: inactive | Activity [4]: inactive | Activity [1]: inactive | Activity [5]: inactive | Activity [6]: inactive

CCC(C)CC(C)/C=C(\C)C1OC(c2c(O)c([C@]3(O)CCC(=O)C[C@@H]3O)cn(C)c2=O)CC[C@@H]1C (stereo not given in full)
IC50 [3]: 35 µg/mL (≈ 71.5 µM) | IC50 [1]: 2 µg/mL (≈ 4.08 µM) | Activity [7]: inactive | Activity [5]: inactive | Activity [6]: inactive

CCC(C)CC(C)/C=C(\C)[C@@H]1O[C@H](c2c(O)c([C@@]3(O)CCC(OC)(OC)C[C@@H]3O)cn(C)c2=O)CC[C@H]1C (stereo not given in full)
Activity [2]: inactive | Activity [3]: inactive | Activity [4]: inactive | Activity [1]: inactive | Activity [5]: inactive | Activity [6]: inactive
